# Screening data (PubChem BioAssay)
# Rows were chosen to be rich in hits. Some 1.8% of all compounds tested hit in one or more screens of this group.
# LMPTP block: blocks human LMPTP phosphatase. P24666. recombinant LMPTP-A, OMFP fluorogenic substrate, fluorescence intensity. inhibition, % at 20 µM. actives 0.22% (n = 360,000);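 active = compounds that cut the enzyme signal by at least half of the control window in the single-dose screen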
# Target sequence (P24666 whole entry, looked up): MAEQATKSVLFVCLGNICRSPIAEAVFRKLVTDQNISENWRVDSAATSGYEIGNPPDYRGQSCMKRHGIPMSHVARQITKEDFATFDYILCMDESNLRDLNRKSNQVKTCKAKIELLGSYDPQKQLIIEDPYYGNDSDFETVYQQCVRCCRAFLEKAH
#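 Test system: LMPTP-A phosphatase enzyme; input: 0.625 nM LMPTP-A final; reagent: OMFP substrate, 400 µM final; compound dosing: 20 µM single dose, 3% DMSO; incubation: 50 min dark incubation at room temperature; measured by: endpoint fluorescence intensity from OMFP dephosphorylation; measure: % inhibition relative to no-enzyme and uninhibited control wells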
# SUMO1 PPI mod: SUMO1-SIM interaction modulation; actives 0.33% (n = 360,000); inhibition, % at 20 µM; SUMO1 binding to a labelled peptide, TR-FRET, 1 h; P63165; in the data active = inhibition above about 37%
# Target sequence (P63165 whole entry, looked up): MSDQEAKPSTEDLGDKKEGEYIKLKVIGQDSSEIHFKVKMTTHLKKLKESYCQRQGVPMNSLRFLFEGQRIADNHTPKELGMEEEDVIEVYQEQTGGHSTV
# DNMT1 block: blocks human DNA methyltransferase DNMT1. DNMT1 molecular beacon, Hinp1I cleavage, fluorescence. inhibition (reported as % activation of signal), % at 10 µM. P26358. actives 0.83% (n = 360,000). AID 588458; in the data active = inhibition above about 50%
# STEP block: STEP (human) phosphatase inhibition | P54829 | recombinant STEP, OMFP fluorogenic substrate, fluorescence | inhibition, % at 20 µM | actives 0.25% (n = 360,000) | AID 588621;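 active = inhibition at 20 µM, scaled per plate between control wells, above about 37%, limit read from the data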
#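 Also added – OMFP at 25 µM · Test system – STEP tyrosine phosphatase · Technique – FITC-channel fluorescence of OMFP product · Schedule – 20 min at room temperature, dark · Evaluation – control-normalized % inhibition with plate pattern correction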
# Scp1 inh: inhibitors of human Scp-1 phosphatase; AID 493091; inhibition, % at 20 µM; actives 0.88% (n = 340,000); Q9GZU7; Recombinant Scp1, phosphopeptide, malachite green phosphate absorbance;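 active = inhibition above about 50% at 20 µM, limit read from the data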
# Target sequence (Q9GZU7 76-261 limits assumed): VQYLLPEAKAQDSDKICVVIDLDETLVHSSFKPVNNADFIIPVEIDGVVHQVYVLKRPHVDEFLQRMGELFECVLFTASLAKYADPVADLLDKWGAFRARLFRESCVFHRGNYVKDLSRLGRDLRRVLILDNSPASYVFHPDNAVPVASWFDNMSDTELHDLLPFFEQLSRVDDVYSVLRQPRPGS
#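 Incubation: 45 min enzyme reaction at room temperature / System: truncated SCP-1 phosphatase (76-261aa) / Reagent: Phospho 17-mer peptide substrate / Buffer or medium: Acidic Tris acetate buffer with magnesium and detergent / Signal: absorbance at 630 nm / Doses: one concentration, 20 µM, with 1.0% DMSO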
# DNMT1 inh conf: DNMT1 inhibition confirmation, single concentration | shares compounds with DNMT1 block | DNMT1 molecular beacon HinP1I cleavage, fluorescence | inhibition, % at 10 µM | actives 8% (n = 2,300) | AID 602385;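 active = average inhibition of at least 30% in the single-concentration confirmation test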
# DNMT1 interf: beacon fluorescence artifact counter-screen; shares compounds with DNMT1 block; DNMT1 molecular beacon spectral interference counterscreen, fluorescence 485/520; AID 602387; actives 1% (n = 2,300); activation (fluorescence interference), % at 10 µM;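 active = activation of at least 30% at 10 µM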;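 also: DNMT1 catalytic domain with a HinP1I cleavage step and a FAM/dabcyl DNA beacon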
# Numbers stand for hits; – = inactive; · = no result given.
SMILES,LMPTP block,SUMO1 PPI mod,DNMT1 block,STEP block,Scp1 inh,DNMT1 inh conf,DNMT1 interf
CC1CCCCC12NC(=O)N(CC(=O)Nc1ccc(OC(F)F)cc1)C2=O (configuration not stated),–,–,–,–,–,·,·
COc1ccc(C(=O)N/C(=C\c2ccc(Cl)cc2)C(=O)NCc2ccncc2)cc1,–,–,78.9,–,·,–,–
CCOc1ccc2ccccc2c1CNc1nnnn1CC,–,–,92,–,–,–,–
COc1ccc(CCNC(=O)C2CCCN(S(=O)(=O)c3ccccc3)C2)cc1 (configuration not stated),–,–,82,–,–,–,–
COc1cccc(CNC(=O)COC(=O)CCc2cc(OC)c(OC)c(OC)c2)c1,–,–,–,–,–,·,·
COCCn1c(N)c(C#N)c2nc3ccccc3nc21,–,–,–,–,–,·,·
CC(C)OCCCNC(=O)c1c(N)n(/N=C/c2cccs2)c2nc3ccccc3nc12,–,–,60,–,–,–,–
O=C(O)CCCn1c(O)c(C=C2N=c3ccccc3=N2)sc1=S,–,–,–,–,–,·,·
Cc1cccc(N2CC(C(=O)Nc3nnc(SCC(=O)Nc4nccs4)s3)CC2=O)c1 (configuration not stated),–,–,53.2,–,–,–,–
NC(=O)CC(NC(=O)Cc1ccc(Br)cc1)c1ccc(NCCc2ccc(Cl)cc2)c([N+](=O)[O-])c1 (configuration not stated),–,–,57.7,–,–,–,–
CSc1nc(C(=O)N2CCCC(Nc3ccc(C)c(C)c3)C2)cs1 (configuration not stated),–,–,–,–,–,·,·
CN(C)C(CNC(=O)C1CC(=O)N(c2cccc(C(F)(F)F)c2)C1)c1ccccc1 (configuration not stated),–,–,91,–,·,–,–
COc1cccc(-c2nc(-c3ccc(NC(=O)c4cccnc4)cc3)no2)c1,–,–,–,–,–,·,·
Cc1cccc(NC(=S)NC2CC3CCCC(C2)N3Cc2cccs2)c1 (configuration not stated),–,–,84,–,–,–,–
O=C1[C@H]2[C@@H](c3ccc(C(F)(F)F)cc3)N[C@]3(CCCN(Cc4ccc(F)cc4)C3=O)[C@H]2C(=O)N1Cc1ccccc1,–,–,–,–,·,·,·
COc1cc(CCCN2C(N)=NC[C@H]2Cc2ccc(O)cc2)cc(OC)c1OC,–,–,–,–,–,·,·
CC(=O)Oc1cccc(/C=c2\sc3nc(-c4ccco4)nn3c2=O)c1,–,–,61,–,–,–,–
COc1ccc(CNC(=O)c2ccc(CS(=O)(=O)c3ccc(Br)cc3)o2)cc1,–,–,–,–,–,·,·
Oc1ccccc1C=NNC(=S)Nc1ccc(F)cc1,–,–,–,–,–,·,·
O=C(C1CC(=O)N(c2ccc(Cl)cc2)C1)N1CCC(c2nc3ccccc3[nH]2)CC1 (configuration not stated),–,–,–,–,–,·,·
CC1CC(NC(=O)N(C)C)N(C)C(=O)N1 (configuration not stated),–,–,66,–,–,–,–
CCc1nc(NCc2cccs2)c2nnn(Cc3ccccc3)c2n1,–,–,67,–,·,–,–
NC(=O)CSc1nc2scc(-c3ccco3)c2c(=O)n1-c1ccccc1,–,–,50.2,–,–,–,–
COc1cc(C(=O)N2CCN(S(=O)(=O)c3ccc(C)cc3C)CC2)ccc1OCC(=O)N1CCOCC1,–,–,–,–,–,·,·
COc1ccccc1CNC(=O)/C=C/c1ccc(Br)o1,–,72,91,–,–,–,–
SMILES,LMPTP block,SUMO1 PPI mod,DNMT1 block,STEP block,Scp1 inh,DNMT1 inh conf,DNMT1 interf
CCC1(C)COC(C)(CC(=O)NNC(=O)Nc2ccccc2)OC1 (configuration not stated),–,–,81,–,–,–,–
O=C(Nc1ccc2nc(-c3ccco3)c(-c3ccco3)nc2c1)N1CCN(c2ccccn2)CC1,87,46,93,–,92,–,–
COc1ccc(OC)c(NC(=O)CN2C(=O)C(=O)N(Cc3ccccc3)C2=O)c1,–,–,–,–,–,·,·
CCc1ccccc1NC(=O)CSc1ccsc1[N+](=O)[O-],–,–,53.0,–,–,–,–
Cc1cccc(C(=O)Nc2ccc(C(=O)c3ccncc3)cc2)c1,–,–,–,–,·,·,·
CC(=O)NCCC(=O)Nc1cccc(S(=O)(=O)N(C)c2ccccc2)c1,–,–,56,–,–,–,–
O=C1CCCC(O)=C1N=Nc1ccc(C(=O)O)cc1,–,–,82.9,–,75.7,–,–
CC(=O)Nc1cc(-c2ccccc2N(C)C)cn2c(-c3ccc(S(C)(=O)=O)cc3)cnc12,–,–,189,–,·,–,–
COc1ccc(NC(=O)NC2(C(=O)N3CCOCC3)CCCCC2)cc1,–,–,54,–,–,–,–
NC(=O)CC(NC(=O)Cc1ccc(Br)cc1)c1ccc(NC2CCCC2)c([N+](=O)[O-])c1 (configuration not stated),–,–,54,–,–,–,–
O=C(CN1C(=O)CCC1=O)Nc1nc2c(F)cc(F)cc2s1,–,–,–,–,–,·,·
O=C(NC1CCC(CC2CCC(NC(=O)C(Cl)Cl)CC2)CC1)C(Cl)Cl (configuration not stated),–,–,63,–,–,–,–
Cc1cc(N2CCCC2)ccc1NC(=O)COc1ccccc1,–,–,64,–,–,–,–
Cc1ccc2ccccc2[n+]1CCCS(=O)(=O)[O-],–,–,–,–,–,·,·
O=C(Nc1cccc(N2C(=O)C3CCCCC3C2=O)c1)c1ccccc1 (configuration not stated),–,–,–,–,–,·,·
O=C(NNC(=O)c1ccc(NC(=O)c2ccccc2)cc1)c1ccc(F)cc1,–,–,–,–,–,·,·
COc1cccc(NC(=S)NCCC(c2ccccc2)c2ccccc2)c1,–,–,56,–,–,–,–
O=C(Nc1nccs1)c1cc(-c2ccccc2)nc2ccccc12,–,–,–,–,–,·,·
Fc1ccc2cnc(CCO[C@H]3CCCCO3)cc2c1,–,–,–,–,–,·,·
O=C(C[C@H]1C/C=C\C[C@H](NC(=O)OCC2c3ccccc3-c3ccccc32)C(=O)O[C@H](c2ccccc2)CNC1=O)N[C@H](CO)Cc1ccccc1,–,–,57,–,–,–,–
COc1cccc(C2c3c(-c4cc(Cl)c(C)cc4O)n[nH]c3C(=O)N2Cc2cccnc2)c1 (configuration not stated),–,–,98.1,–,–,–,–
COc1cc(Cc2ccc(N)c(OC)c2)ccc1N,–,–,–,–,–,·,·
O=C(Cc1c(F)cccc1Cl)NNC(=O)c1cccs1,–,–,–,–,–,·,·
OCC1(CCOc2ccccc2)CCN(Cc2nc3ccc(F)cc3[nH]2)CC1,–,–,–,–,–,·,·
C/C(=N\NC(=O)C1CC1)c1ccc(OC(F)F)cc1,–,–,–,–,–,·,·
